The values that follow come from ChEMBL document CHEMBL3124818, “Synthesis and antimicrobial evaluation of amide derivatives of benzodifuran-2-carboxylic acid” (2014).

What all share (type): functional
For assay [1], the system named is Candida albicans. As to the kind of experiment: Antifungal activity against Candida albicans by broth dilution method. Put shortly: (§1)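 Broth dilution screen. Compounds tested at 40 μg to 600 μg. MIC was read as the lowest concentration preventing visible growth. Solvent controls were included. Ciprofloxacin (antibacterial) and fluconazole (antifungal) were run under similar conditions as reference drugs.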

Assay [2] deals with Pseudomonas aeruginosa. The assay is described as follows: Antibacterial activity against Pseudomonas aeruginosa by broth dilution method. Summed up:
as §1

Assay [3] deals with Escherichia coli. The assay is described as follows: Antibacterial activity against Escherichia coli by broth dilution method. Summed up:
as §1

In assay [4] the test system is Bacillus subtilis. The assay is described as follows: Antibacterial activity against Bacillus subtilis by broth dilution method. Put shortly: as §1
The subject of assay [5] is Staphylococcus aureus. As to the kind of experiment: Antibacterial activity against Staphylococcus aureus by broth dilution method. Summed up:
as §1

Converted amounts (≈) assume the structure as drawn.

Turning to `CCN(CC)C(=O)c1oc2cc3occ(C)c3cc2c1C`, the MIC in assay [1] was 600 µg/mL (≈ 2100 µM); in assay [2], 600 µg/mL (≈ 2100 µM); in assay [3] it was 400 µg/mL (≈ 1400 µM); in assay [4], 400 µg/mL (≈ 1400 µM); in assay [5] it was 160 µg/mL (≈ 561 µM).

Turning to `O=C(O)c1cn(C2CC2)c2cc(N3CCNCC3)c(F)cc2c1=O` [CIPROFLOXACIN], the MIC in assay [2] was 7.5 µg/mL (≈ 22.6 µM); in assay [3], 15 µg/mL (≈ 45.3 µM); in assay [4] it was 2 µg/mL (≈ 6.04 µM); in assay [5], 5 µg/mL (≈ 15.1 µM).

Turning to `Cc1coc2cc3oc(C(=O)N4CCCCC4)c(C)c3cc12`, the MIC in assay [1] was at least 600 µg/mL; in assay [2] it was at least 600 µg/mL; in assay [3] it was 600 µg/mL (≈ 2020 µM); in assay [4], 200 µg/mL (≈ 673 µM); in assay [5], 400 µg/mL (≈ 1350 µM).

Regarding `OC(Cn1cncn1)(Cn1cncn1)c1ccc(F)cc1F` [FLUCONAZOLE], in assay [1], inhibition of growth (MIC) required 5 µg/mL (≈ 16.3 µM).

Consider `Cc1coc2cc3oc(C(=O)Nc4ccc(O)cc4)c(C)c3cc12`, for which the MIC is at least 600 µg/mL in assay [1]; at least 600 µg/mL in assay [2]; 600 µg/mL (≈ 1870 µM) in assay [3]; 200 µg/mL (≈ 622 µM) in assay [4]; 600 µg/mL (≈ 1870 µM) in assay [5].

Consider `Cc1ccc(NC(=O)c2oc3cc4occ(C)c4cc3c2C)cc1`, for which the MIC in assay [1] was at least 600 µg/mL; in assay [2] it was at least 600 µg/mL; in assay [3] it was at least 600 µg/mL; in assay [4] it was 200 µg/mL (≈ 626 µM); in assay [5], 200 µg/mL (≈ 626 µM).

Take `Cc1coc2cc3oc(C(=O)Nc4ccc(Cl)cc4)c(C)c3cc12`: the MIC in assay [1] is at least 600 µg/mL; in assay [2], at least 600 µg/mL; in assay [3] it was 200 µg/mL (≈ 589 µM); in assay [4] it was 200 µg/mL (≈ 589 µM); in assay [5], 400 µg/mL (≈ 1180 µM).

Take `Cc1coc2cc3oc(C(=O)N4CCc5ccccc5C4)c(C)c3cc12`: the MIC in assay [1] was 600 µg/mL (≈ 1740 µM); in assay [2], at least 600 µg/mL; in assay [3], at least 600 µg/mL; in assay [4], 160 µg/mL (≈ 463 µM); in assay [5], 400 µg/mL (≈ 1160 µM).

In the case of `Cc1coc2cc3oc(C(=O)Nc4ccc(C(=O)O)cc4)c(C)c3cc12`, the MIC in assay [1] stood at 600 µg/mL (≈ 1720 µM); in assay [2] it was 600 µg/mL (≈ 1720 µM); in assay [3], 400 µg/mL (≈ 1150 µM); in assay [4], 160 µg/mL (≈ 458 µM); in assay [5], 600 µg/mL (≈ 1720 µM).

With `Cc1coc2cc3oc(C(=O)N4CCOCC4)c(C)c3cc12`, the MIC is at least 600 µg/mL in assay [1]; at least 600 µg/mL in assay [2]; 600 µg/mL (≈ 2000 µM) in assay [3]; 200 µg/mL (≈ 668 µM) in assay [4]; 400 µg/mL (≈ 1340 µM) in assay [5].

As for `Cc1coc2cc3oc(C(=O)Nc4ccccc4)c(C)c3cc12`, the MIC in assay [1] is 600 µg/mL (≈ 1970 µM); in assay [2], 600 µg/mL (≈ 1970 µM); in assay [3] it was 600 µg/mL (≈ 1970 µM); in assay [4] it was 400 µg/mL (≈ 1310 µM); in assay [5] it was 600 µg/mL (≈ 1970 µM).

Regarding `Cc1coc2cc3oc(C(=O)N4CCCC4)c(C)c3cc12`, the MIC in assay [1] is 600 µg/mL (≈ 2120 µM); in assay [2], at least 600 µg/mL; in assay [3] it was 400 µg/mL (≈ 1410 µM); in assay [4], 400 µg/mL (≈ 1410 µM); in assay [5] it was 160 µg/mL (≈ 565 µM).

Regarding `COc1ccc(NC(=O)c2oc3cc4occ(C)c4cc3c2C)cc1`, the MIC in assay [1] was at least 600 µg/mL; in assay [2] it was at least 600 µg/mL; in assay [3], at least 600 µg/mL; in assay [4], 400 µg/mL (≈ 1190 µM); in assay [5], 160 µg/mL (≈ 477 µM).
